Consider 21 compounds from BindingDB's records for doi:10.1021/jm950541c (Georgia Institute of Technology, 1996).

The assay addresses T1, Calpain-2 catalytic subunit (Homo sapiens, UniProt P17655).
T1 sequence (P17655 whole entry): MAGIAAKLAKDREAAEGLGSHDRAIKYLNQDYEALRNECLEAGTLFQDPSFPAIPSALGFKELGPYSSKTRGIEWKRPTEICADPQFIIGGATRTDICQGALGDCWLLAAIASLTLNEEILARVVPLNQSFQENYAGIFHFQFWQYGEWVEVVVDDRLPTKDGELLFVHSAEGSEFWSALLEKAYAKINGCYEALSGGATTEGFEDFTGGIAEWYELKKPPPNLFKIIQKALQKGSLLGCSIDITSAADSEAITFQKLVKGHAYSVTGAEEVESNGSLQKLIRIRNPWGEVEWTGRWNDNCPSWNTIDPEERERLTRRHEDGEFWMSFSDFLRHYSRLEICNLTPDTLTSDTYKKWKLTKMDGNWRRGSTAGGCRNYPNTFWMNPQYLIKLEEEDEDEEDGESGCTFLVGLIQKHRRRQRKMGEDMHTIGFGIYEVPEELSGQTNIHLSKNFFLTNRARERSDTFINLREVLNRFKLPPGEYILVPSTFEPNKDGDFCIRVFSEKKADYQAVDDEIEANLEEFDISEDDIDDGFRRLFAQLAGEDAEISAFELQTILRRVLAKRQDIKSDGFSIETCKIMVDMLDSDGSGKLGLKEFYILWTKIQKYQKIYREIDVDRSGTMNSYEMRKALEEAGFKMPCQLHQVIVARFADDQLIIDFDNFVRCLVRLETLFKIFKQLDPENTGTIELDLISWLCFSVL
Briefly: Compound was evaluated for the inhibition of Cysteine protease Calpain 2. The essentials: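 Calpain assay in 25 mM Tris, pH 8.0, with 10 mM CaCl₂ and 5% DMSO. Suc-Leu-AMC hydrolysis was read as initial velocity (t = 30-60 s) after a 30 s delay, at room temperature. Five or more inhibitor concentrations (not above 2 × K_obs) were used at two fixed substrate levels. Ki came from Dixon plots (1/v vs I) averaged over triplicates.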
`CCC(NC(=O)C(CC(C)C)NC(=O)OCc1ccccc1)C(=O)C(=O)NCC(OC)OC` (stereo unspecified) [{1-[1-(2,2-Dimethoxy-ethylaminooxalyl)-propylcarbamoyl]-3-methyl-butyl}-carbamic acid benzyl ester]: the Ki is 100 nM.

Compound `CCC(NC(=O)C(CC(C)C)NC(=O)OCc1ccccc1)C(=O)C(=O)NCC(O)c1cccc2ccccc12` (stereo unspecified) [{1-[1-(2-Hydroxy-2-naphthalen-1-yl-ethylaminooxalyl)-propylcarbamoyl]-3-methyl-butyl}-carbamic acid benzyl ester] yielded a Ki of 170 nM.

As for `CCC(NC(=O)C(CC(C)C)NC(=O)OCc1ccccc1)C(=O)C(=O)NCC(O)c1ccc2ccccc2c1` (stereo unspecified) [{1-[1-(2-Hydroxy-2-naphthalen-2-yl-ethylaminooxalyl)-propylcarbamoyl]-3-methyl-butyl}-carbamic acid benzyl ester], the Ki was 110 nM.

As for `CCC(NC(=O)C(CC(C)C)NC(=O)OCc1ccccc1)C(=O)C(=O)NCC(O)c1c(F)c(F)c(F)c(F)c1F` (stereo unspecified) [{1-[1-(2-Hydroxy-2-pentafluorophenyl-ethylaminooxalyl)-propylcarbamoyl]-3-methyl-butyl}-carbamic acid benzyl ester], the Ki was found to be 200 nM.

`CCCC(NC(=O)C(CC(C)C)NC(=O)OCc1ccccc1)C(=O)C(=O)NCC(O)c1ccccc1` (stereo unspecified) [{1-[1-(2-Hydroxy-2-phenyl-ethylaminooxalyl)-butylcarbamoyl]-3-methyl-butyl}-carbamic acid benzyl ester] came in with a Ki of 11000 nM.

The compound `CCC(NC(=O)C(CC(C)C)NC(=O)OCc1ccccc1)C(=O)C(=O)NCC(O)c1ccccc1` (stereo unspecified) [{1-[1-(2-Hydroxy-2-phenyl-ethylaminooxalyl)-propylcarbamoyl]-3-methyl-butyl}-carbamic acid benzyl ester] displayed a Ki of 15 nM.

`CCC(NC(=O)C(CC(C)C)NC(=O)OCc1ccccc1)C(=O)C(=O)NCCO` (stereo unspecified) [{1-[1-(2-Hydroxy-ethylaminooxalyl)-propylcarbamoyl]-3-methyl-butyl}-carbamic acid benzyl ester] came in with a Ki of 78 nM.

Compound `CCC(NC(=O)C(CC(C)C)NC(=O)OCc1ccccc1)C(=O)C(=O)NCc1cc(OC)cc(OC)c1` (stereo unspecified) [{1-[1-(3,5-Dimethoxy-benzylaminooxalyl)-propylcarbamoyl]-3-methyl-butyl}-carbamic acid benzyl ester] displayed a Ki of 22 nM.

As to `CCC(NC(=O)C(CC(C)C)NC(=O)OCc1ccccc1)C(=O)C(=O)NCCCn1ccnc1` (stereo unspecified) [{1-[1-(3-Imidazol-1-yl-propylaminooxalyl)-propylcarbamoyl]-3-methyl-butyl}-carbamic acid benzyl ester], the Ki was determined as 68 nM.

In turn, `CCC(NC(=O)C(CC(C)C)NC(=O)OCc1ccccc1)C(=O)C(=O)NCC1(C)CC(O)CC(C)(C)C1` (stereo unspecified) [{1-[1-(5-Hydroxy-1,3,3-trimethyl-cyclohexylmethyl)-aminooxalyl]-propylcarbamoyl}-3-methyl-butyl)-carbamic acid benzyl ester] displayed a Ki of 69 nM.

With `CCC(NC(=O)C(CC(C)C)NC(=O)OCc1ccccc1)C(=O)C(=O)NCCCCCO` (stereo unspecified) [{1-[1-(5-Hydroxy-pentylaminooxalyl)-propylcarbamoyl]-3-methyl-butyl}-carbamic acid benzyl ester], the Ki worked out at 51 nM.

In turn, `CCC(NC(=O)C(CC(C)C)NC(=O)OCc1ccccc1)C(=O)C(=O)NCc1ccco1` (stereo unspecified) [{1-[1-(Furan-2-ylmethyl)-aminooxalyl]-propylcarbamoyl}-3-methyl-butyl)-carbamic acid benzyl ester] registered a Ki of 33 nM.

In turn, `CCC(NC(=O)C(CC(C)C)NC(=O)OCc1ccccc1)C(=O)C(=O)NCc1nccc2ccccc12` (stereo unspecified) [{1-[1-(Isoquinolin-1-ylmethyl)-aminooxalyl]-propylcarbamoyl}-3-methyl-butyl)-carbamic acid benzyl ester] registered a Ki of 150 nM.

Take `CC(C)CC(NC(=O)OCc1ccccc1)C(=O)NC(Cc1ccccc1)C(=O)C(=O)NCC(O)c1c(F)c(F)c(F)c(F)c1F` (stereo unspecified) [{1-[1-Benzyl-2-(2-hydroxy-2-pentafluorophenyl-ethylcarbamoyl)-2-oxo-ethylcarbamoyl]-3-methyl-butyl}-carbamic acid benzyl ester]: the Ki stood at 350 nM.

With `CC(C)CC(NC(=O)OCc1ccccc1)C(=O)NC(Cc1ccccc1)C(=O)C(=O)NCC(O)c1ccccc1` (stereo unspecified) [{1-[1-Benzyl-2-(2-hydroxy-2-phenyl-ethylcarbamoyl)-2-oxo-ethylcarbamoyl]-3-methyl-butyl}-carbamic acid benzyl ester], the affinity, expressed as Ki, was 50 nM.

Regarding `CC(C)CC(NC(=O)OCc1ccccc1)C(=O)NC(Cc1ccccc1)C(=O)C(=O)NCCCN1CCOCC1` (stereo unspecified) [{1-[1-Benzyl-2-(3-morpholin-4-yl-propylcarbamoyl)-2-oxo-ethylcarbamoyl]-3-methyl-butyl}-carbamic acid benzyl ester], affinity was put at a Ki of 330 nM.

Compound `CCC(NC(=O)C(CC(C)C)NC(=O)OCc1ccccc1)C(=O)C(=O)NCc1nc2c(c(=O)n(C)c(=O)n2C)n1C` (stereo unspecified) [{3-Methyl-1-[1-(1,3,7-trimethyl-2,6-dioxo-2,3,6,7-tetrahydro-1H-purin-8-ylmethyl)-aminooxalyl]-propylcarbamoyl}-butyl)-carbamic acid benzyl ester] showed a Ki of 4600 nM.

Take `CCC(NC(=O)C(CC(C)C)NC(=O)OCc1ccccc1)C(=O)C(=O)NCCc1ccccn1` (stereo unspecified) [{3-Methyl-1-[1-(2-pyridin-2-yl-ethylaminooxalyl)-propylcarbamoyl]-butyl}-carbamic acid benzyl ester]: the affinity, expressed as Ki, was 470 nM.

As to `CCCC(NC(=O)C(CC(C)C)NC(=O)OCc1ccccc1)C(=O)C(=O)NCCCN1CCOCC1` (stereo unspecified) [{3-Methyl-1-[1-(3-morpholin-4-yl-propylaminooxalyl)-butylcarbamoyl]-butyl}-carbamic acid benzyl ester], the Ki was found to be 100 nM.

Take `CCC(NC(=O)C(CC(C)C)NC(=O)OCc1ccccc1)C(=O)C(=O)NCc1ccccn1` (stereo unspecified) [{3-Methyl-1-[1-(pyridin-2-ylmethyl)-aminooxalyl]-propylcarbamoyl}-butyl)-carbamic acid benzyl ester]: the Ki was determined as 17 nM.

In the case of `CCC(NC(=O)C(CC(C)C)NC(=O)OCc1ccccc1)C(=O)C(=O)NCc1ccncc1` (stereo unspecified) [{3-Methyl-1-[1-(pyridin-4-ylmethyl)-aminooxalyl]-propylcarbamoyl}-butyl)-carbamic acid benzyl ester], the Ki worked out at 110 nM.

Usually Ki stands for the equilibrium dissociation constant of an inhibitor or competing ligand from its target.
